Measured values from publication PMC11078769 (Heliyon, 2024).

Tests used:
[1] = system: L. monocytogenes ATCC 19115; test: Inhibition of biofilm formation, crystal violet; format: cell-based, Listeria monocytogenes; details: sodium lactate at 5 % (positive control); 37 °C, 24 h, crystal violet A570
Summary of the method: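 Test compound stock mixed with L. monocytogenes at 10^6 CFU/mL to final 2, 4 and 8 μg/mL, grown in microplate wells. Phosphate buffer (pH 7.0) served as negative control. Planktonic cells removed, wells washed twice with phosphate buffer, then stained 30 min with 0.1 % crystal violet and rinsed. Bound dye eluted with 95 % ethanol. Run in triplicate.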

[2] = system: L. monocytogenes; details: as reported; cited from earlier work
[3] = system: CCDC18Co human cells; details: 0.27 to 27 μmol/L; cited from earlier work
[4] = system: MCF10A human cells; details: 0.27 to 27 μmol/L; cited from earlier work
[5] = system: defibrinated erythrocytes; details: enterocin AS-48 at 5–20 μmol/L; cited from earlier work

Compound | inhibition rate of biofilm formation [1] | MIC [2] | Cytotoxicity [3] | Cytotoxicity [4] | percent hemolysis [5]
CC(O)C(=O)[O-].[Na+] (centres unmarked) [sodium lactate] | 54.36% | – | – | – | –
enterocin AS-48 | – | 0.1 µg/mL | no cytotoxicity | no cytotoxicity | 3%–22.6
